Source: PMC5783483 (Molecular Medicine Reports, 2017)
Marks after values point to notes of the source that are not given here.

Experiments:
Assay type in all cases: in vivo, BALB/c/nu nude mice
Conditions in all cases: Taxol 5 mg/kg injection twice per week
[1] = tested on: MX-1 xenograft; test: Breast cancer MX-1 xenograft model
How it was run: (§1)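 Six-week-old female BALB/c/nu nude mice (15–16 g) bearing MX-1 or MX-1/T xenografts, housed at 25°C on a 12-h light/dark cycle. Mice were randomized into four groups of five once mean tumor volume reached 100–250 mm3. Read-outs were relative tumor volume T/C and excised tumor weight, as mean ± SD.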

[2] = tested on: MCF-7 xenograft; test: Breast cancer MCF-7 xenograft model
How it was run: (§2)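 Six-week-old female BALB/c/nu nude mice (16–22 g) bearing MCF-7 or MCF-7/T xenografts, housed at 25°C on a 12-h light/dark cycle. Mice were randomized into four groups of five at a mean tumor volume of 100–250 mm3. Read-outs were RTV T/C and excised tumor weight, as mean ± SD.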

[3] = tested on: MX-1/T xenograft; test: Breast cancer MX-1/T xenograft model
How it was run: as §1

[4] = tested on: MCF-7/T xenograft; test: Breast cancer MCF-7/T xenograft model
How it was run: as §2

CC(=O)O[C@H]1C(=O)[C@@]2(C)[C@H]([C@H](OC(=O)c3ccccc3)[C@]3(O)C[C@H](OC(=O)[C@H](O)[C@@H](NC(=O)c4ccccc4)c4ccccc4)C(C)=C1C3(C)C)[C@]1(OC(C)=O)CO[C@@H]1C[C@@H]2O [Taxol]
Body weight Final ([1]; 13 days): 20.8 ± 2.2 g | Relative tumor volume Treated/control ratio ([1]; 13 days): 55.56% | Relative tumor volume x±SD ([1]; 13 days): 12.27±2.33^b | Tumor volume Final ([1]; 13 days): 1,714.4±308.2^a mm3 | Tumor weight Inhibition ([1]; 13 days): 41.56% | Tumor weight x±SD ([1]; 13 days): 0.94±0.20^a g | Body weight Initial ([1]; before treatment): 16.0 ± 0.7 g | Tumor volume Initial ([1]; before treatment): 140.2±13.3 mm3 | Body weight Final ([2]; 33 days): 22.8 ± 2.3 g | Relative tumor volume Treated/control ratio ([2]; 33 days): 6.75% | Relative tumor volume x±SD ([2]; 33 days): 0.34±0.22^a | Tumor volume Final ([2]; 33 days): 68.3±32.5^a mm3 | Tumor weight Inhibition ([2]; 33 days): 96.36% | Tumor weight x±SD ([2]; 33 days): 0.04±0.02^a g | Body weight Initial ([2]; before treatment): 21.0 ± 1.6 g | Tumor volume Initial ([2]; before treatment): 227.4±74.6 mm3 | Body weight Final ([3]; 13 days): 20.4 ± 0.9 g | Relative tumor volume Treated/control ratio ([3]; 13 days): 95.13% | Relative tumor volume x±SD ([3]; 13 days): 22.71±11.09 | Tumor volume Final ([3]; 13 days): 2,183.1±1,091.0 mm3 | Tumor weight x±SD ([3]; 13 days): 1.58 ± 0.79 g | Body weight Initial ([3]; before treatment): 15.6 ± 0.6 g | Tumor volume Initial ([3]; before treatment): 95.7±17.1 mm3 | Body weight Final ([4]; 33 days): 17.5 ± 2.1 g | Relative tumor volume x±SD ([4]; 33 days): 12.59±3.17 | Tumor volume Final ([4]; 33 days): 1,871.0±981.5 mm3 | Tumor weight x±SD ([4]; 33 days): 1.36 ± 0.48 g | Body weight Initial ([4]; before treatment): 16.8 ± 1.9 g | Tumor volume Initial ([4]; before treatment): 132.5±45.3 mm3
